Experimental data published in ChEMBL document CHEMBL3616437, “Thiazole compounds with activity against Cryptococcus gattii and Cryptococcus neoformans in vitro” (Eur J Med Chem, 2015).
Calls of active or inactive are those of the source. The rule behind the calls is not given here.

Experiments:
[1] = tested on: Cryptococcus neoformans; experiment: Antifungal activity against Cryptococcus neoformans 96806 assessed as reduction in cell viability at 1.9 uM after 6 to 72 hrs by MTT assay; type: functional
[2] = tested on: Cryptococcus neoformans; experiment: Antifungal activity against Cryptococcus neoformans 28JF assessed as reduction in cell viability at 1.9 uM after 6 to 72 hrs by MTT assay; type: functional
[3] = tested on: Cryptococcus neoformans; experiment: Antifungal activity against Cryptococcus neoformans WP assessed as reduction in cell viability at 1.9 uM after 6 to 72 hrs by MTT assay; type: functional
[4] = tested on: Cryptococcus neoformans; experiment: Antifungal activity against Cryptococcus neoformans LMM820 assessed as reduction in cell viability at 1.9 uM after 6 to 72 hrs by MTT assay; type: functional
[5] = tested on: Cryptococcus bacillisporus; experiment: Antifungal activity against Cryptococcus gattii ATCC 32608 assessed as reduction in cell viability after at 0.12 uM 6 to 72 hrs by MTT assay; type: functional
[6] = tested on: Cryptococcus neoformans; experiment: Post-antifungal activity against Cryptococcus neoformans CN31 assessed as organism required time to achieve cell population of 10^4 cells/ml at 0.05 uM treated for 1 hr by MTT assay; type: functional
[7] = tested on: Cryptococcus neoformans; experiment: Antifungal activity against Cryptococcus neoformans CN31 assessed as reduction in cell viability at 0.12 uM after 6 to 72 hrs by MTT assay; type: functional
[8] = tested on: Cryptococcus gattii species complex; experiment: Antifungal activity against Cryptococcus gattii 23/10993 assessed as reduction in cell viability at 0.12 uM after 6 to 72 hrs by MTT assay; type: functional, Cryptococcus bacillisporus
[9] = tested on: Cryptococcus neoformans; experiment: Antifungal activity against Cryptococcus neoformans ATCC 62066 assessed as reduction in cell viability at 0.12 uM after 6 to 72 hrs by MTT assay; type: functional
[10] = tested on: Cryptococcus neoformans; experiment: Antifungal activity against Cryptococcus neoformans 28JF assessed as reduction in cell viability at 0.12 uM after 6 to 72 hrs by MTT assay; type: functional
[11] = tested on: Cryptococcus gattii species complex; experiment: Antifungal activity against Cryptococcus gattii L28/02 assessed as reduction in cell viability at 0.12 uM after 6 to 72 hrs by MTT assay; type: functional, Cryptococcus bacillisporus
[12] = tested on: Cryptococcus neoformans; experiment: Antifungal activity against Cryptococcus neoformans VM-MCMMPI assessed as reduction in cell viability at 0.12 uM after 6 to 72 hrs by MTT assay; type: functional
[13] = tested on: Cryptococcus gattii species complex; experiment: Antifungal activity against Cryptococcus gattii L24/01 assessed as reduction in cell viability at 0.12 uM after 6 to 72 hrs by MTT assay; type: functional, Cryptococcus bacillisporus
[14] = tested on: Cryptococcus neoformans; experiment: Antifungal activity against Cryptococcus neoformans F10 assessed as reduction in cell viability at 0.12 uM after 6 to 72 hrs by MTT assay; type: functional
[15] = tested on: Cryptococcus neoformans; experiment: Antifungal activity against Cryptococcus neoformans 27JF assessed as reduction in cell viability at 0.12 uM after 6 to 72 hrs by MTT assay; type: functional
[16] = tested on: Cryptococcus neoformans; experiment: Antifungal activity against Cryptococcus neoformans LMM820 assessed as reduction in cell viability at 0.12 uM after 6 to 72 hrs by MTT assay; type: functional
[17] = tested on: Cryptococcus gattii species complex; experiment: Antifungal activity against Cryptococcus gattii 1913ER assessed as reduction in cell viability at 0.12 uM after 6 to 72 hrs by MTT assay; type: functional, Cryptococcus bacillisporus
[18] = tested on: Cryptococcus neoformans; experiment: Antifungal activity against Cryptococcus neoformans LMM820 assessed as reduction in cell viability at 0.9 uM after 6 to 72 hrs by MTT assay; type: functional
[19] = tested on: Cryptococcus neoformans; experiment: Antifungal activity against Cryptococcus neoformans 96806 assessed as reduction in cell viability at 0.9 uM after 6 to 72 hrs by MTT assay; type: functional
[20] = tested on: Cryptococcus neoformans; experiment: Antifungal activity against Cryptococcus neoformans ATCC 28957 assessed as reduction in cell viability at 0.9 uM after 6 to 72 hrs by MTT assay; type: functional
[21] = tested on: Cryptococcus neoformans; experiment: Antifungal activity against Cryptococcus neoformans WP assessed as reduction in cell viability at 0.9 uM after 6 to 72 hrs by MTT assay; type: functional
[22] = tested on: Cryptococcus neoformans; experiment: Antifungal activity against Cryptococcus neoformans 28JF assessed as reduction in cell viability at 0.9 uM after 6 to 72 hrs by MTT assay; type: functional
[23] = tested on: Cryptococcus neoformans; experiment: Post-antifungal activity against Cryptococcus neoformans CN31 assessed as organism required time to achieve cell population of 10^4 cells/ml at 0.9 uM treated for 1 hr by MTT assay; type: functional
[24] = tested on: Cryptococcus neoformans; experiment: Antifungal activity against Cryptococcus neoformans F10 assessed as reduction in cell viability at 0.9 uM after 6 to 72 hrs by MTT assay; type: functional
[25] = tested on: Cryptococcus gattii species complex; experiment: Antifungal activity against Cryptococcus gattii L27/01 assessed as reduction in ergosterol content at MIC after 24 hrs by spectrophotometric analysis in presence of amphotericin B; type: functional, organism-based; settings: Cryptococcus bacillisporus
In short: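 Pellet washed and weighed, then saponified in 25% ethanolic KOH at 85°C for 1 h. Extracted with water and n-heptane, read at 282 and 230 nm. Ergosterol taken from a standard curve and expressed as % of growth control.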

[26] = tested on: Cryptococcus neoformans; experiment: Antifungal activity against Cryptococcus neoformans 28JF assessed as reduction in cell viability at 26 uM after 6 to 72 hrs by MTT assay; type: functional
In short: (§1)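 Time-kill setup: colonies from two 48 h, 35°C SDA passages were suspended in saline to 70% transmittance at 530 nm. They were then diluted to 1-5 x10^3 cells/mL in RPMI with L-glutamine buffered to pH 7.0 with 0.165 M MOPS. Plates were incubated at 35°C for 0-72 h, then MTT (5.0 mg/mL) was added for 3 h. After isopropanol, absorbance was read at 490 nm. Drug-free controls were included, results were confirmed by SDA colony counts, and assays were run in triplicate.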

[27] = tested on: Cryptococcus neoformans; experiment: Antifungal activity against Cryptococcus neoformans VM-MCMMPI assessed as reduction in cell viability at 26 uM after 6 to 72 hrs by MTT assay; type: functional; in short: as §1
[28] = tested on: Cryptococcus gattii species complex; experiment: Antifungal activity against Cryptococcus gattii L24/01 assessed as reduction in cell viability at 26 uM after 6 to 72 hrs by MTT assay; type: functional, Cryptococcus bacillisporus; in short: as §1
[29] = tested on: Cryptococcus neoformans; experiment: Antifungal activity against Cryptococcus neoformans CN31 assessed as reduction in cell viability at 26 uM after 6 to 72 hrs by MTT assay; type: functional; in short: as §1
[30] = tested on: Cryptococcus gattii species complex; experiment: Antifungal activity against Cryptococcus gattii LMM818 assessed as reduction in cell viability at 26 uM after 6 to 72 hrs by MTT assay; type: functional, Cryptococcus bacillisporus; in short: as §1
[31] = tested on: Cryptococcus bacillisporus; experiment: Antifungal activity against Cryptococcus gattii ATCC 32608 assessed as reduction in cell viability at 26 uM after 6 to 72 hrs by MTT assay; type: functional; in short: as §1
[32] = tested on: Cryptococcus neoformans; experiment: Antifungal activity against Cryptococcus neoformans WP assessed as reduction in cell viability at 26 uM after 6 to 72 hrs by MTT assay; type: functional; in short: as §1
[33] = tested on: Cryptococcus gattii species complex; experiment: Antifungal activity against Cryptococcus gattii 23/10993 assessed as reduction in cell viability at 26 uM after 6 to 72 hrs by MTT assay; type: functional, Cryptococcus bacillisporus; in short: as §1
[34] = tested on: Cryptococcus neoformans; experiment: Antifungal activity against Cryptococcus neoformans LMM820 assessed as reduction in cell viability at 26 uM after 6 to 72 hrs by MTT assay; type: functional; in short: as §1
[35] = tested on: Cryptococcus gattii species complex; experiment: Antifungal activity against Cryptococcus gattii L28/02 assessed as reduction in cell viability at 26 uM after 6 to 72 hrs by MTT assay; type: functional, Cryptococcus bacillisporus; in short: as §1
[36] = tested on: Cryptococcus neoformans; experiment: Antifungal activity against Cryptococcus neoformans 96806 assessed as reduction in cell viability at 26 uM after 6 to 72 hrs by MTT assay; type: functional; in short: as §1
[37] = tested on: Cryptococcus gattii species complex; experiment: Antifungal activity against Cryptococcus gattii 135L/03 assessed as reduction in cell viability at 26 uM after 6 to 72 hrs by MTT assay; type: functional, Cryptococcus bacillisporus; in short: as §1

For `C(=N\Nc1nc(-c2ccccc2)cs1)/C1CCCCC1`, which Activity [1] is on record?
Its Activity is 90%.

And the Activity [2]?
Its Activity is 90%.

What about the Activity [3] of the same compound?
Its Activity is 90%.

And the Activity [4]?
Its Activity is 90%.

With `C[C@@H]1[C@H](O)[C@@H](C)/C=C/C=C/C=C/C=C/C=C/C=C/C=C/[C@H](O[C@@H]2O[C@H](C)[C@@H](O)[C@H](N)[C@@H]2O)C[C@@H]2O[C@](O)(C[C@@H](O)C[C@@H](O)[C@H](O)CC[C@@H](O)C[C@@H](O)CC(=O)O[C@H]1C)C[C@H](O)[C@H]2C(=O)O` [AMPHOTERICIN B] as the compound, how does the Activity [5] read?
The Activity was 90%.

And the Time [6]?
Its Time is 2.75 h.

And the Activity [7]?
The Activity was 90%.

What about the Activity [8] of the same compound?
Its Activity is 90%.

What about the Activity [9] of the same compound?
The Activity was 90%.

And the Activity [10]?
The Activity was 90%.

And the Activity [11]?
Its Activity is 90%.

And the Activity [12]?
The Activity was 90%.

And the Activity [13]?
The Activity was 90%.

What about the Activity [14] of the same compound?
The Activity was 90%.

What about the Activity [15] of the same compound?
The Activity was 90%.

And the Activity [16]?
The Activity was 90%.

And the Activity [17]?
Its Activity is 90%.

Which Activity [18] does the source give for `COc1ccc(-c2csc(N/N=C(\C)CCO)n2)cc1` here?
Its Activity is 90%.

What about the Activity [19] of the same compound?
The Activity was 90%.

And the Activity [20]?
The Activity was 90%.

What about the Activity [21] of the same compound?
The Activity was 90%.

And the Activity [22]?
The Activity was 90%.

What about the Time [23] of the same compound?
The Time was 2.8 h.

And the Activity [24]?
Its Activity is 90%.

What about the Activity [25] of the same compound?
The Activity was “inactive”.

How did the Activity [26] turn out when `OC(Cn1cncn1)(Cn1cncn1)c1ccc(F)cc1F` [FLUCONAZOLE] was run?
The Activity was 80%.

And the Activity [27]?
Its Activity is 80%.

And the Activity [28]?
Its Activity is 80%.

And the Activity [29]?
Its Activity is 80%.

And the Activity [30]?
The Activity was 80%.

And the Activity [31]?
Its Activity is 80%.

What about the Activity [32] of the same compound?
The Activity was 80%.

And the Activity [33]?
Its Activity is 80%.

And the Activity [34]?
The Activity was 80%.

And the Activity [35]?
Its Activity is 80%.

What about the Activity [36] of the same compound?
The Activity was 80%.

And the Activity [37]?
The Activity was 80%.
